Source: PubChem
Apaf-1 act: human Apaf-1 activation | O14727 | Apaf-1 apoptosome caspase-3 activation, DEVD-Rh110 fluorescence; stronger effect = lower value | activity change, negative = activation, % at 20 µM | 330,000 compounds, 0.31% hits;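 active = activity change at or below -40% at 20 µM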
Target sequence (O14727 whole entry, looked up): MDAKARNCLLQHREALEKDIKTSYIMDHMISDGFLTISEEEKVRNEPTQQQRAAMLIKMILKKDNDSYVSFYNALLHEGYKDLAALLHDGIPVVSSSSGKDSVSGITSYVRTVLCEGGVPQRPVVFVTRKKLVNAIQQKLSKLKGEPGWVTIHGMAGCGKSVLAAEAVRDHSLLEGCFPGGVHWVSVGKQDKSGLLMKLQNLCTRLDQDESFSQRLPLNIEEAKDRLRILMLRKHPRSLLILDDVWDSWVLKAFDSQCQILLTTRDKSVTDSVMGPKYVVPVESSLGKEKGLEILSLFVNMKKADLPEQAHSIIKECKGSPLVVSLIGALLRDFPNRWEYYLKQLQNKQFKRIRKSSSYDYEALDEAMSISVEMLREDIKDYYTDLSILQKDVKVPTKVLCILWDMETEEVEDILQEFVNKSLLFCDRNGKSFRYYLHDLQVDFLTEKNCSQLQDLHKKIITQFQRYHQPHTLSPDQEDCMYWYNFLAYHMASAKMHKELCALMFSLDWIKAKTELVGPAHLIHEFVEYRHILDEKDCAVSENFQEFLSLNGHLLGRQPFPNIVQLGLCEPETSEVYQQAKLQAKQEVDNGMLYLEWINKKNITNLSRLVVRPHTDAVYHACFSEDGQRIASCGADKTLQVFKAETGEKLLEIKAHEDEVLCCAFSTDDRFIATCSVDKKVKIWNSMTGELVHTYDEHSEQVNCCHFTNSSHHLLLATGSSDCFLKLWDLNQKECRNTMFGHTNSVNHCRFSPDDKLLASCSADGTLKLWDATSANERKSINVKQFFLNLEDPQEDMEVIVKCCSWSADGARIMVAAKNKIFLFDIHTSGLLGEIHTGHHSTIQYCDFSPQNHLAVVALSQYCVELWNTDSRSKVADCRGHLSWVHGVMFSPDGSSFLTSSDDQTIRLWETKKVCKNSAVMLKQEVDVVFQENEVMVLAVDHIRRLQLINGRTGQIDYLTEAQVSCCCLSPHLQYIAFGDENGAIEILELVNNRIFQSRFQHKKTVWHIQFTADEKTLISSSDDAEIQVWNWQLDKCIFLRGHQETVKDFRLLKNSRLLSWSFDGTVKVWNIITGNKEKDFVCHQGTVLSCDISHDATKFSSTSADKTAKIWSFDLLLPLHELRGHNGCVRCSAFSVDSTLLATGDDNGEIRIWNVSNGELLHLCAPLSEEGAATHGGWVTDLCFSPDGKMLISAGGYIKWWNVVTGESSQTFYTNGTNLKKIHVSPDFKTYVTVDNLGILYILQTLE
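Schedule: 30 min preincubation, 50 min reaction, room temperature / System: biochemical Apaf-1 apoptosome reconstitution / Medium: 20 mM HEPES pH 7.5 with CHAPS, BSA / Evaluation: Caspase-3 cleavage activity downstream of Apaf-1 activation / Detection: Caspase-3-released Rh110 fluorescence, 540 nm emission, 480 nm excitation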
Rh110 interf act: interferes with Rh110 fluorescence, flagging false Apaf-1 activators; 980 tested, under 10 active; Rh110 fluorescence interference, quenched caspase reaction, Ex480/Em540; shares compounds with Apaf-1 act; fluorescence interference (activity change), % at 20 µM, hits read low;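 active = mean activity change at or below -40% when tested at 20 µM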
Apaf-1 act conf2: confirmation of human Apaf-1 activators; activity change, negative = activation, % at 20 µM; 980 compounds, 5% hits; shares compounds with Apaf-1 act; reconstituted apoptosome caspase-3 activity, DEVD-Rh110 fluorescence; stronger effect = lower value;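 active = mean activity change at or below -40%, meaning activation of 40% or more, at 20 µM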
Apaf1 act interf: shows fluorescence interference in the Apaf-1 activator assay format. shares compounds with Apaf-1 act. fluorescence interference counterscreen. EC50, µM. 55 tested, under 10 active; call rule not given here
Starred values were filed as active, the others as inactive. These entries were drawn from the full list.

COc1cc([N+](=O)[O-])ccc1NC(=O)COC(=O)c1ccc(NC(N)=O)cc1 was read as Apaf-1 act -44*, Rh110 interf act -1, Apaf-1 act conf2 -43* and Apaf1 act interf >100.
O=C(Nc1ccc(-c2nc3ccc(NC(=O)c4cccs4)cc3[nH]2)cc1)c1cccs1 was read as Apaf-1 act 69.
For CC(=O)c1ccc(NC(=O)CSc2cn[nH]n2)cc1 the results were Apaf-1 act -294*, Rh110 interf act -4 and Apaf-1 act conf2 11.
Screening CC(C)CCC(C)N=Cc1c(O)n(Cc2ccccc2)c(=O)c2ccccc12 (stereo not drawn) returned Apaf-1 act 60.
Screening COc1cccc(C(C[N+](=O)[O-])c2c(C)[nH]n(-c3ccccc3)c2=O)c1 (stereo not drawn) returned Apaf-1 act 97.
O=C(Cc1cc(=O)[nH][nH]1)N/N=C/c1ccccc1Cl was read as Apaf-1 act 77.
Screening O=C1CSC(c2cccnc2)N1CC1CC1 (stereo not drawn) returned Apaf-1 act -112*, Rh110 interf act 1 and Apaf-1 act conf2 13.
For CSCCC(NC(=O)COc1ccccc1)C(=O)N1CCC(C(N)=O)CC1 (stereo not drawn) the results were Apaf-1 act 64.
For COc1ccc(NS(=O)(=O)c2ccc(C)c(NC(=O)CN3C(=O)NC4(CCCC4)C3=O)c2)cc1 the results were Apaf-1 act 82.
`O=C(NC(=S)Nn1cnc2c(cnn2-c2ccccc2)c1=O)c1ccc(Oc2ccccc2)cc1` gave Apaf-1 act 41.
Screening Cc1ccc(-n2c(N)c(C(=O)Nc3c(C)n(C)n(-c4ccccc4)c3=O)c3nc4ccccc4nc32)cc1C returned Apaf-1 act 42.
CCCCNc1c(-c2ccc(OC)c(Sc3ccc(OC)cc3)c2)nc2cnccn12 was read as Apaf-1 act 43.
C=CCNC(=O)CN(c1cccc(Br)c1)S(C)(=O)=O was read as Apaf-1 act -56*, Rh110 interf act 2 and Apaf-1 act conf2 7.
`CCOC(=O)N1CCN(C(=O)C2CCN(S(=O)(=O)c3ccc(OCC)cc3)CC2)CC1` gave Apaf-1 act -164*, Rh110 interf act -3 and Apaf-1 act conf2 18.
For O=C1C(C2=C(O)c3ccccc3C2=O)=Nc2ccccc21 the results were Apaf-1 act 66.
COCCCC/C(=N\OCCN)c1ccc(C(F)(F)F)cc1 was read as Apaf-1 act 44.
CC(=O)Nc1ccc(S(=O)(=O)NCc2ccc3c(c2)cc(C)n3C)cc1 was read as Apaf-1 act 51.
CCSCCC(NC1=CC(=O)CC(C)(C)C1)C(=O)O (stereo not drawn) was read as Apaf-1 act 49.
COc1ccc(Oc2nnc(-c3ccc(C)cc3)c3ccccc23)cc1 was read as Apaf-1 act -172*, Rh110 interf act 10 and Apaf-1 act conf2 14.
For CCN1CCN(CCNC(=O)c2cn(C(C)c3ccccc3F)nn2)CC1 (stereo not drawn) the results were Apaf-1 act -78*, Rh110 interf act 8 and Apaf-1 act conf2 16.
For Cc1ccc(C(=O)NC2(O)C(=O)c3ccccc3C2=O)cc1C the results were Apaf-1 act 97.
`CC(=O)N1CCOc2ccc(S(=O)(=O)N(C)c3ccc(C)cc3)cc21` gave Apaf-1 act 40.
`Cc1nc2ccc(Cl)cc2c(-c2ccccc2Cl)c1CC(=O)O` gave Apaf-1 act -42*, Rh110 interf act -5 and Apaf-1 act conf2 17.
`CC1=NN(c2ccc(C)c(C)c2)C(=O)/C1=C/c1ccc2c(c1)n(C)c(=O)n2C` gave Apaf-1 act 94.
For CSc1cccc(NC(=O)c2cccc3cccnc23)c1 the results were Apaf-1 act -73*, Rh110 interf act 2 and Apaf-1 act conf2 13.
Screening N#CC1=C(N)Oc2n[nH]c(-c3cccs3)c2C1c1ccsc1 (stereo not drawn) returned Apaf-1 act 83.
For COc1ccc2c3c(cccc13)N(C)N=C2C the results were Apaf-1 act 73.
Screening O=C(NC1=C(NC2CCS(=O)(=O)C2)C(=O)c2ccccc2C1=O)c1ccccc1 (stereo not drawn) returned Apaf-1 act 88.
`COC(=O)C1=C(C)N(Cc2ccccc2)C(=NCc2ccccc2)N[C@H]1c1ccccc1` gave Apaf-1 act 47.
For C#CCOCCOCCOCCNc1nc(N2CCN(C(=O)[C@H]([C@@H](C)CC)n3cc(CCCCN)nn3)CC2)nc(N2CCN(C(=O)[C@H]([C@@H](C)CC)n3cc(CCCN=C(N)N)nn3)CC2)n1 the results were Apaf-1 act 46.
For CC1=NN(c2cccc(Cl)c2)C(=O)C1 the results were Apaf-1 act 75.
Screening O=c1[nH]c(Nc2ccccc2)cc2ccccc12 returned Apaf-1 act 96.
For C[n+]1cccc2c(Br)ccc([O-])c21 the results were Apaf-1 act 98.
CCOc1ccc(C(=O)C(C)=O)c(OCC)c1 was read as Apaf-1 act -44*, Rh110 interf act 1 and Apaf-1 act conf2 10.
Screening NC(=O)N(CCC(=O)O)c1ccccc1 returned Apaf-1 act -47*, Rh110 interf act -12 and Apaf-1 act conf2 -17.
For O=C(NC(C(=O)N/N=C/c1cc([N+](=O)[O-])ccc1O)c1n[nH]c(=O)c2ccccc12)c1ccccc1 (stereo not drawn) the results were Apaf-1 act -439*.
`N#Cc1c(N)n(CCOC(=O)c2cccc(Br)c2)c2nc3ccccc3nc12` gave Apaf-1 act 46.
For Cc1cc2cc(CNC(=O)NC3CCCCC3)ccc2n1C the results were Apaf-1 act 51.
CC(C)N(C(=O)Nc1ccc2nsnc2c1)C(C)C was read as Apaf-1 act 97.
Cc1cc2cc(CNC(=O)c3ccc(S(=O)(=O)N4CCCCC4)cc3)ccc2n1C was read as Apaf-1 act 53.
Screening COC(=O)C1=C(C)N(Cc2ccccc2)C(=NCc2ccccc2)N[C@H]1c1cccc(C(F)(F)F)c1 returned Apaf-1 act 65.
For CC(=O)C1=C(O)C(=O)N(CCc2c[nH]c3ccccc23)C1c1ccco1 (stereo not drawn) the results were Apaf-1 act 43.
For CC(=O)[C@@H]1[C@@H]2C(=O)N(C3CCCCC3)C(=O)[C@@H]2C2c3ccccc3C=CN21 (stereo partly drawn) the results were Apaf-1 act 84.
